Rows were chosen to be rich in hits. Some 2.1% of all compounds tested hit in one or more screens of this group.
miR-122 sensor = miR-122 Renilla sensor signal increase in Huh7, primary screen, miR-122 inhibitor project, cell-based, single point, plate reader; activation (reporter increase), % at 12.5 µM; 0.3% of 340,000 active; Huh7 miR-122 Renilla luciferase sensor, 48 h; neutral wells = 0, positive control = 100; AID 602342, 2012;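 active = mean replicate activation score at least 90 and every replicate individually at or above 90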;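 also: higher luciferase means less miR-122 activity so hits act as miR-122 inhibitors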
CAL PDZ FP-1 = CAL PDZ peptide-binding inhibitors, primary screen, biochemical, fluorescence polarization, Cer-tagged CAL PDZ, HTS. AID 504414, 2011. purified CAL PDZ, TMR-peptide fluorescence polarization, 1 h. inhibition, % at 20 µM. Golgi-associated PDZ and coiled-coil motif-containing protein (Homo sapiens), Q9HD26. 0.02% of 330,000 active;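 active = highest replicate inhibition of at least 40%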;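 also: plate controls were DMSO neutral control wells for no effect and unlabeled competitor peptide control wells for full effect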
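Control set: unlabelled peptide and DMSO controls / Material: purified CerCALP PDZ construct / Timing: 1 h incubation at room temperature before polarization reading / Doses: 20 µM, one dose / Detection: fluorescence polarization (mP)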
SR-BI DiI inh = inhibitors of SR-BI mediated HDL lipid uptake, primary screen, ldlA[mSR-BI] cells, fluorescence, single point. inhibition, % at 12.5 µM. Scavenger receptor class B member 1 (Mus musculus), Q61009. 0.96% of 320,000 active. ldlA[mSR-BI] CHO cells, DiI-HDL uptake fluorescence, 3 h;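 active = mean replicate inhibition of at least 70% and a set share of replicates each scoring 70 or more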;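 also: 0% = median of neutral control wells and 100% = median of positive control wells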
Target sequence (Q61009 whole entry, looked up): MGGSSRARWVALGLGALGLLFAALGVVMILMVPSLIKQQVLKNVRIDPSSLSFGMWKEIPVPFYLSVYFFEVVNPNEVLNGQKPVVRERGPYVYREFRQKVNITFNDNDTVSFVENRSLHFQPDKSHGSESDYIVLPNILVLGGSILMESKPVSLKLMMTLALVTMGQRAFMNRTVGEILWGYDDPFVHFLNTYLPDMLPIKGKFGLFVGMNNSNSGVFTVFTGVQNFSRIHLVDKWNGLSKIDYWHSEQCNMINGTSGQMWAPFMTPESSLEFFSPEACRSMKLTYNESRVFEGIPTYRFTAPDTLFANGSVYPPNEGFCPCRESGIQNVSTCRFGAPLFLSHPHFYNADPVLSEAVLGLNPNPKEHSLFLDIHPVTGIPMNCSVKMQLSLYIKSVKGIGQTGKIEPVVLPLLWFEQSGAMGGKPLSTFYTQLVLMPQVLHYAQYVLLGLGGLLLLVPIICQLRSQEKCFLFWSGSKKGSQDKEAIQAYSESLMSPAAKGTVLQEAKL
CAL PDZ FP-2 = untagged CAL PDZ binding inhibitors, primary screen, biochemical, fluorescence polarization, HTS. Golgi-associated PDZ and coiled-coil motif-containing protein (Homo sapiens), Q9HD26. purified CAL PDZ, TMR-peptide fluorescence polarization, 1 h. inhibition, % at 24.9 µM. 0.92% of 300,000 active. AID 602252, 2012;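 active = mean inhibition of at least 30% with at least half of replicates also reaching 30%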;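 also: 0% = DMSO neutral control and 100% = excess unlabeled competitor peptide PRC23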
ARNT-TACC3 inh = disruptors of ARNT/TACC3 protein interaction, primary screen, biochemical, AlphaScreen, single concentration; AID 623870, 2012; Transforming acidic coiled-coil-containing protein 3 (Homo sapiens), Q9Y6A5; 0.66% of 390,000 active; inhibition, % at 9.99 µM; AlphaScreen His-ARNT PAS-B/GST-TACC3 binding, luminescence; TACC3 fragment carries E629A point mutation;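 active = mean inhibition of replicates at least 50% and at least half of replicates each reaching 50%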;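 also: 0% = complete ARNT plus TACC3 wells and 100% = ARNT alone without TACC3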
SR-BI uptake up = activators of SR-BI mediated DiI-HDL uptake, primary screen, ldlA[mSR-BI] CHO cells, DiI fluorescence; 3 h; 100 = double the neutral-control signal; activation, % at 12.5 µM; 0.096% of 320,000 active;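 active = mean replicate activation of at least 60% and every replicate at or above 60%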;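 also: 0% = median plate neutral-control signal and 100% = twice that signal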
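material = CHO ldlA[mSR-BI] cells | medium = Ham's F12 with 0.5% BSA, HEPES 25 mM, pH 7.4 | reagent = fluorescent DiI-HDL, 10 µg/mL final | compound dosing = single-point compound dose | incubation = 3 h, 37 °C | measured by = bottom-read fluorescence, 550/595 nm | measure = HDL uptake via cellular fluorescence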
An asterisk follows results filed as active; [ ] = dose if it differs, or a comment.

For [O-][n+]1cccc2cccc(O)c21 the results were miR-122 sensor -0.9, CAL PDZ FP-1 -0.1, SR-BI DiI inh -26.9, CAL PDZ FP-2 48.9*, ARNT-TACC3 inh 53.0* and SR-BI uptake up 26.9.
Cc1cc(C)c(NC(=O)COC(=O)c2cc([N+](=O)[O-])ccc2N2CCOCC2)c(C)c1 was read as miR-122 sensor 2.2, CAL PDZ FP-1 -2.1, SR-BI DiI inh 46.7, CAL PDZ FP-2 -3.1, ARNT-TACC3 inh 12.8 and SR-BI uptake up -46.7.
For O=C(CSc1cccc2cccnc12)OCC(=O)c1ccccc1 the results were miR-122 sensor 7.5, CAL PDZ FP-1 -0.4, SR-BI DiI inh -3.7, CAL PDZ FP-2 -4.3, ARNT-TACC3 inh 52.7* and SR-BI uptake up 3.7.
Screening COc1cccc(-c2c(-c3cc(OC)cc(OC)c3)n(C)c3ccc(-c4ccc(OC)nc4)cc23)c1 returned miR-122 sensor -8.8, CAL PDZ FP-1 0.2, SR-BI DiI inh 25.1, CAL PDZ FP-2 2.0, ARNT-TACC3 inh -8.8 and SR-BI uptake up -25.1.
For C[C@H]1CN([C@@H](C)CO)C(=O)c2cc(C3=CCCCC3)cnc2O[C@@H]1CN(C)C(=O)c1ccncc1 the results were miR-122 sensor -6.4[16.7 µM] and ARNT-TACC3 inh -0.9.
`CN(C)/C=C/C(=O)c1ccc(F)cc1` gave miR-122 sensor 5.5, CAL PDZ FP-1 -1.8, SR-BI DiI inh -3.5, CAL PDZ FP-2 0.6, ARNT-TACC3 inh 1.9 and SR-BI uptake up 3.5.
Screening O=C(C1CC(=O)N(c2ccc3c(c2)OCCO3)C1)N1CCN(S(=O)(=O)c2ccc(F)cc2)CC1 (stereo not drawn) returned miR-122 sensor 0.6, CAL PDZ FP-1 -1.9, SR-BI DiI inh -23.8, CAL PDZ FP-2 68.1*, ARNT-TACC3 inh -6.4 and SR-BI uptake up 23.8.
For COc1ccc2c(C#CCCO)c(-c3ccc(S(C)(=O)=O)cc3)sc2c1 the results were miR-122 sensor -11.2, CAL PDZ FP-1 -1.7, SR-BI DiI inh 82.7*, CAL PDZ FP-2 -2.1, ARNT-TACC3 inh 19.0 and SR-BI uptake up -82.7.
Screening O=C(Cn1nc(-c2ccccc2)ccc1=O)Nc1ccc(-n2cnnn2)cc1 returned miR-122 sensor 2.8, CAL PDZ FP-1 -0.6, SR-BI DiI inh -116.2, CAL PDZ FP-2 -4.3, ARNT-TACC3 inh -4.4 and SR-BI uptake up 116.2*.
`CN(C)S(=O)(=O)c1ccc2c(c1)nc(CCC(=O)NCC1CCCCC1)n2C` gave miR-122 sensor 164.0*, CAL PDZ FP-1 -1.0, SR-BI DiI inh -7.3, CAL PDZ FP-2 -3.5, ARNT-TACC3 inh -4.9 and SR-BI uptake up 7.3.
COc1ccc(NS(=O)(=O)c2cc(NC(=O)C3CC3)ccc2N2CCOCC2)cc1 was read as miR-122 sensor 87.1, CAL PDZ FP-1 -1.3, SR-BI DiI inh 5.5, CAL PDZ FP-2 8.8, ARNT-TACC3 inh 2.8 and SR-BI uptake up -5.5.
`NS(=O)(=O)c1ccc(CCNC(=O)c2cc(-c3ccccc3)nc3ccccc23)cc1` gave miR-122 sensor -8.7, CAL PDZ FP-1 -1.4, SR-BI DiI inh 79.5*, CAL PDZ FP-2 0.1, ARNT-TACC3 inh -1.5 and SR-BI uptake up -79.6.
`Cc1ccc(S(=O)(=O)Nc2ccc3c(c2)CC(=O)N([C@H](C)CO)C[C@@H](C)[C@@H](CN(C)C(=O)Nc2c(C)noc2C)O3)cc1` gave miR-122 sensor -5.1[16.7 µM] and ARNT-TACC3 inh -7.3.
Screening COc1ccccc1-c1ccc2c(c1)[C@H]1[C@H](CCN1S(=O)(=O)c1cccc(F)c1)[C@@H](CO)N2 returned miR-122 sensor 61.8[16.7 µM] and ARNT-TACC3 inh 11.3.
For Cc1ccc(S(=O)(=O)Nc2ccccc2-c2ccccc2)cc1 the results were miR-122 sensor 161.5*, CAL PDZ FP-1 -2.6, SR-BI DiI inh -4.1, CAL PDZ FP-2 0.4, ARNT-TACC3 inh -2.7 and SR-BI uptake up 4.1.
For Cc1onc(-c2c(Cl)cccc2Cl)c1C(O)c1ccccc1 (stereo not drawn) the results were miR-122 sensor 3.3, SR-BI DiI inh 11.5, CAL PDZ FP-2 45.7*, ARNT-TACC3 inh -8.3 and SR-BI uptake up -11.5.
`Cc1cc(N/N=C/c2ccc(O)cc2O)nc(-n2nc(C)cc2C)n1` gave miR-122 sensor -27.7, CAL PDZ FP-1 0.0, SR-BI DiI inh 93.7*, CAL PDZ FP-2 9.9, ARNT-TACC3 inh -9.7 and SR-BI uptake up -93.7.
O=C(Nc1ccc(F)cc1)N1C[C@H]2[C@@H](c3ccccc31)[C@H](CO)N2C(=O)c1ccccc1F was read as miR-122 sensor 50.0[16.7 µM] and ARNT-TACC3 inh 8.8.
For CC(Oc1ccc(Cl)cc1Cl)C(=O)Nc1ccc2oc(-c3ccncc3)nc2c1 (stereo not drawn) the results were miR-122 sensor -5.8, SR-BI DiI inh 77.5*, CAL PDZ FP-2 -2.8, ARNT-TACC3 inh 0.3 and SR-BI uptake up -77.5.
Cc1ccc(NC(=S)N=Nc2c(O)[nH]c3ccccc23)cc1 was read as CAL PDZ FP-1 -2.4, SR-BI DiI inh 2.6, CAL PDZ FP-2 -1.4, ARNT-TACC3 inh -5.4 and SR-BI uptake up -2.6.
`CC1CCN(c2ncnc3ccccc23)CC1` gave CAL PDZ FP-1 0.1, SR-BI DiI inh 8.9, CAL PDZ FP-2 -1.8, ARNT-TACC3 inh -6.0 and SR-BI uptake up -8.9.
For CN1C(=O)c2cc(NC(=O)NC3CCCC3)ccc2OC[C@H]2O[C@@H](CC(=O)O)CC[C@H]21 the results were miR-122 sensor 137.5*[16.7 µM] and ARNT-TACC3 inh -1.6.
CCCCCCn1nc(C(=O)N(CCCC)c2c(N)n(CCC)c(=O)[nH]c2=O)c2ccccc2c1=O was read as miR-122 sensor 4.0, CAL PDZ FP-1 2.0, SR-BI DiI inh 39.6, CAL PDZ FP-2 46.6*, ARNT-TACC3 inh -0.2 and SR-BI uptake up -39.6.
C[C@@H]1CN([C@H](C)CO)C(=O)c2cc(NC(=O)Cc3cn(C)c4ccccc34)ccc2O[C@H]1CN(C)S(=O)(=O)c1ccc(F)cc1 was read as miR-122 sensor -2.0[16.7 µM], CAL PDZ FP-1 -0.9, SR-BI DiI inh 72.7*, CAL PDZ FP-2 0.9, ARNT-TACC3 inh 5.5 and SR-BI uptake up -72.7.
`Cc1cc(/C=N/NC(=O)c2ccncc2)c(C)n1-c1cccc(C(F)(F)F)c1` gave CAL PDZ FP-1 0.8, SR-BI DiI inh 74.2*, CAL PDZ FP-2 0.6, ARNT-TACC3 inh 40.6 and SR-BI uptake up -74.2.
For COc1ccc(NC(=O)Nc2ccc3c(c2)C(=O)N([C@H](C)CO)C[C@H](C)[C@@H](CN(C)Cc2ccccc2)O3)cc1 the results were miR-122 sensor 2.1[16.7 µM] and ARNT-TACC3 inh -8.4.
Screening COc1ccc(Cl)cc1NC(=O)CNCc1cccs1 returned miR-122 sensor -3.7, CAL PDZ FP-1 -1.0, SR-BI DiI inh 37.4, CAL PDZ FP-2 2.0, ARNT-TACC3 inh -0.3 and SR-BI uptake up -37.4.

Screening data (PubChem)
